Data: ChEMBL document CHEMBL1131111, “Synthesis and anti-HIV-1 activity of novel 2,3-dihydro-7H-thiazolo[3,2-a]pyrimidin-7-ones” (1998)

What was measured:
Format in all cases: functional
[1] = system: Human immunodeficiency virus 1; experiment: Effective dose required for 50% inhibition of HIV-1 antigen production in MT-4 cultures
MT4 [2] = experiment: Selectivity index is the ratio between CD50 and IC50 values of the compound
Outline: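 Selectivity index calculated as CD50 (MTT, uninfected MT-4 cells) divided by ED50 (HIV-1 antigen ELISA, infected MT-4 cultures). Each value is the mean of three independent determinations.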

MT4 [3] = experiment: Cytotoxic dose required to reduce the proliferation of normal uninfected MT-4 cells by 50%; details: Homo sapiens, read-out: CD50 (the source's name)
Outline: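 Cytotoxicity scored as concentration-dependent inhibition of proliferation of uninfected MT-4 cells by MTT assay. Cells grown in RPMI 1640 + 10% heat-inactivated FCS. CD50 is the mean of three independent determinations.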

SMILES	ED50 [1] [µM]	SI (MT4 [2])	CC50 (MT4 [3]) [µM]
CCc1c(Cc2cc(C)cc(C)c2)n2c(nc1=O)SCC2OCCO (configuration not stated)	19	>5	> 100
C=CCSc1nc(O)c(CC)c(Cc2cc(C)cc(C)c2)n1	2	34	68
CCc1c(O)nc(SCC2OCCO2)nc1Cc1cc(C)cc(C)c1	3	12	37
CCOC1CSc2nc(=O)c(CC)c(Cc3ccccc3)n21 (configuration not stated)	46	>2	> 100
CCOC(CSc1nc(O)c(CC)c(Cc2cc(C)cc(C)c2)n1)OCC	21	>5	> 100
COC(CSc1nc(O)c(C(C)C)c(Cc2ccccc2)n1)OC	4	8	32
CCc1c(Cc2cc(C)cc(C)c2)n2c(nc1=O)SCC2CBr (configuration not stated)	2.8	16	46
CCOC1CSc2nc(=O)c(CC)c(Cc3cc(C)cc(C)c3)n21 (configuration not stated)	0.7	>140	> 100
C=CCSc1nc(O)c(C(C)C)c(Cc2ccccc2)n1	1.5	>67	> 100
Cc1cn([C@H]2C[C@H](N=[N+]=[N-])[C@@H](CO)O2)c(=O)[nH]c1=O [ZIDOVUDINE]	0.04	1300	52
CCOC1CSc2nc(=O)c(C(C)C)c(Cc3ccccc3)n21 (configuration not stated)	100	>1	> 100
CCOCn1c(Cc2ccccc2)c(C(C)C)c(=O)[nH]c1=O [EMIVIRINE]	0.005	28000	–
CCc1c(O)nc(SCC(OC)OC)nc1Cc1cccc2ccccc12	32	>3	> 100
CCc1c(Cc2cc(C)cc(C)c2)n2c(nc1=O)SCC2OC (configuration not stated)	3	>33	> 100
C=CCSc1nc(O)c(CC)c(Cc2ccccc2)n1	1.5	>67	> 100
CCc1c(Cc2ccccc2)n2c(nc1=O)SCC2OC (configuration not stated)	36	>3	> 100
